Sampled rows, rich in hits. Any-hit rate of the full collection: about 4.9%.
APP 5'UTR act = APP 5'UTR luciferase reporter activation; SH-SY5Y APP 5'UTR luciferase reporter, luminescence; zero percent = DMSO vehicle wells; 1% of 190,000 active; activation, % at 2 µM;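 active = activation above a set limit, based on mean plus 3 SD of controls, cut at about 140% in these data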
STAT1 inh = STAT1 signaling inhibition; NIH 3T3 STAT1-luciferase reporter, IFN-gamma, luminescence; inhibition, % at 5.5 µM; 0.35% of 200,000 active; AID 920;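 active = inhibition above a set limit, the mean inhibition across all tested compounds plus 3 SD, cut at about 34% in these data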
STAT3 act = increases IL-6 driven STAT3 reporter signal; U3A cells, IL-6 STAT3-luciferase reporter, luminescence; 100% = signal with IL-6 EC80 alone; activation (% of control), % at 5.6 µM; 0.91% of 190,000 active; AID 871;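 active = activation above the screen-wide mean of compound activation plus 3 SD, cut at about 130% in these data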
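system = STAT3-luciferase reporter U3A cells | reagent = IL-6 stimulus at 33 ng/mL final | timing = 1 h compound pre-exposure, 6 h IL-6 stimulation, 37 °C | measured by = luminescence | evaluation = % activation versus median of IL-6-stimulated wells | control set = IL-6-only wells as 100% reference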
STAT1 act = STAT1 signaling activation; activation (% of control), % at 5.5 µM; AID 932; NIH 3T3 STAT1-luciferase reporter, IFN-gamma, luminescence; 100% = IFN-gamma alone, no compound; 2.6% of 200,000 active;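 active = activation above the screen-wide mean activation plus 3 SD, cut at about 130% in these data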
STAT3 inh = reduces IL-6 driven STAT3 reporter signal; U3A cells, IL-6 STAT3-luciferase reporter, luminescence; host cell line lacks STAT1; inhibition, % at 5.5 µM; 0.89% of 190,000 active; AID 862;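 active = inhibition above the mean inhibition across all screened compounds plus 3 SD, cut at about 44% in these data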
NF-kB expr up = NF-kB expression increase, human neuronal cells. NF-kB reporter expression; hits give high values. fold change at 12.5 µM. 1.6% of 190,000 active; in the data active = fold change above about 3.3
Numbers stand for hits.

Results for CCc1ccc2oc(-c3ccc(OC)cc3)cc(=Nc3cccc(C(=O)O)c3)c2c1 ?
APP 5'UTR act: 204; STAT1 inh: inactive; STAT3 act: inactive; STAT1 act: inactive; STAT3 inh: inactive; NF-kB expr up: 7.2

What do the screens show for `COc1ccc(/C=C2/SC(=O)N(CCC(=O)Nc3ccccc3)C2=O)cc1OC`?
APP 5'UTR act: inactive; STAT1 inh: inactive; STAT3 act: inactive; STAT1 act: inactive; STAT3 inh: inactive; NF-kB expr up: inactive

Results for CCn1cnc2cc(NC(=O)c3cccs3)ccc21 ?
APP 5'UTR act: inactive; STAT1 inh: inactive; STAT3 act: inactive; STAT1 act: 135; STAT3 inh: inactive; NF-kB expr up: inactive

What do the screens show for `Cc1ccc(-n2ncc3ccccc3c2=O)cc1Cl`?
APP 5'UTR act: inactive; STAT1 inh: inactive; STAT3 act: inactive; STAT1 act: 148; STAT3 inh: inactive; NF-kB expr up: 4.9

What do the screens show for `O=C(N/N=C\c1ccccn1)c1ccccc1O`?
APP 5'UTR act: inactive; STAT1 inh: inactive; STAT3 act: inactive; STAT1 act: inactive; STAT3 inh: inactive; NF-kB expr up: inactive

What do the screens show for `O=c1[nH][nH]c(C(F)(F)F)c1C=NCc1cccs1`?
APP 5'UTR act: inactive; STAT1 inh: inactive; STAT3 act: inactive; STAT1 act: inactive; STAT3 inh: inactive; NF-kB expr up: inactive

What do the screens show for `CCN(CC)c1nc(-c2ccccn2)nc(-c2ccccc2)c1C#N`?
APP 5'UTR act: inactive; STAT1 inh: inactive; STAT3 act: inactive; STAT1 act: inactive; STAT3 inh: inactive; NF-kB expr up: inactive

What do the screens show for `O=C(/C=C/c1cnc2ccccc2n1)NC12CC3CC(CC(C3)C1)C2`?
APP 5'UTR act: 190.4; STAT1 inh: inactive; STAT3 act: inactive; STAT1 act: 150.1; STAT3 inh: inactive; NF-kB expr up: inactive

Results for Cn1c(=O)n(C)c2cc(NS(=O)(=O)c3cccs3)ccc21 ?
APP 5'UTR act: inactive; STAT1 inh: inactive; STAT3 act: inactive; STAT1 act: inactive; STAT3 inh: inactive; NF-kB expr up: inactive

How did CC(=O)c1sc(-c2ccccc2Cl)nc1C do in these assays?
APP 5'UTR act: inactive; STAT1 inh: inactive; STAT3 act: inactive; STAT1 act: inactive; STAT3 inh: inactive; NF-kB expr up: inactive

Results for COc1ccc(N=Cc2ccc(-c3ccccc3)o2)cc1 ?
APP 5'UTR act: inactive; STAT1 inh: inactive; STAT3 act: inactive; STAT1 act: inactive; STAT3 inh: inactive; NF-kB expr up: inactive

Results for Oc1ccc(/C=C/c2ccc3ccccc3n2)cc1 ?
APP 5'UTR act: inactive; STAT1 inh: 71.5; STAT3 act: inactive; STAT1 act: inactive; STAT3 inh: 101.9; NF-kB expr up: inactive

What do the screens show for `Cc1cc(C2=NNC(=NC3CC3)SC2)c(C)n1-c1ccccc1`?
APP 5'UTR act: inactive; STAT1 inh: 91.0; STAT3 act: inactive; STAT1 act: inactive; STAT3 inh: 104.6; NF-kB expr up: inactive

Results for Cc1ccc(Nc2nnc(SCc3cc(=O)n4ccsc4n3)s2)c(C)c1 ?
APP 5'UTR act: inactive; STAT1 inh: inactive; STAT3 act: inactive; STAT1 act: inactive; STAT3 inh: inactive; NF-kB expr up: inactive

How did COc1ccc([N+](=O)[O-])cc1COc1cc(C)cc2oc(=O)cc(-c3ccccc3)c12 do in these assays?
APP 5'UTR act: inactive; STAT1 inh: inactive; STAT3 act: inactive; STAT1 act: inactive; STAT3 inh: inactive; NF-kB expr up: inactive

How did Cn1ncc2c1ncn1nc(CCc3ccccc3)nc21 do in these assays?
APP 5'UTR act: inactive; STAT1 inh: inactive; STAT3 act: inactive; STAT1 act: 142; STAT3 inh: inactive; NF-kB expr up: 3.8

What do the screens show for `c1ccc(CCNc2nc(-c3cccnc3)cs2)cc1`?
APP 5'UTR act: inactive; STAT1 inh: inactive; STAT3 act: inactive; STAT1 act: 133; STAT3 inh: inactive; NF-kB expr up: inactive

What do the screens show for `CCOC(=O)c1cc(CC)sc1NC(=O)COC(=O)c1cc[n+]([O-])cc1`?
APP 5'UTR act: inactive; STAT1 inh: inactive; STAT3 act: inactive; STAT1 act: inactive; STAT3 inh: inactive; NF-kB expr up: inactive

Results for Cc1ccc2nc(-c3ccc(NC(=O)CSc4nccc(=O)[nH]4)cc3)sc2c1 ?
APP 5'UTR act: 143.8; STAT1 inh: inactive; STAT3 act: inactive; STAT1 act: 134.5; STAT3 inh: inactive; NF-kB expr up: inactive

Results for Cc1cc(C)c2nc(SCC(=O)NCC3CCCO3)c(C#N)cc2c1 (configuration not stated) ?
APP 5'UTR act: inactive; STAT1 inh: inactive; STAT3 act: inactive; STAT1 act: inactive; STAT3 inh: inactive; NF-kB expr up: inactive

How did O=C1Nc2ccc(Br)cc2C1(O)Cc1ccccn1 (configuration not stated) do in these assays?
APP 5'UTR act: inactive; STAT1 inh: inactive; STAT3 act: inactive; STAT1 act: inactive; STAT3 inh: inactive; NF-kB expr up: inactive

How did O=C(OCc1nnc(-c2ccc(Cl)cc2)o1)C12CC3CC(CC(O)(C3)C1)C2 do in these assays?
APP 5'UTR act: inactive; STAT1 inh: inactive; STAT3 act: inactive; STAT1 act: 137.6; STAT3 inh: inactive; NF-kB expr up: inactive

Results for Cc1ccc(-n2cccn2)c(CN2CCC(CO)(CCc3ccccc3)CC2)c1 ?
APP 5'UTR act: inactive; STAT1 inh: inactive; STAT3 act: inactive; STAT1 act: inactive; STAT3 inh: inactive; NF-kB expr up: inactive

Results for O=[N+]([O-])c1ccc2nc(-c3ccccc3)n(OCc3ccc(Cl)cc3)c2c1 ?
APP 5'UTR act: inactive; STAT1 inh: inactive; STAT3 act: inactive; STAT1 act: inactive; STAT3 inh: inactive; NF-kB expr up: 5.1

Results for Cc1nnc(SC(C)C(=O)Nc2c(C)n(C)n(-c3ccccc3)c2=O)n1N (configuration not stated) ?
APP 5'UTR act: inactive; STAT1 inh: inactive; STAT3 act: inactive; STAT1 act: inactive; STAT3 inh: inactive; NF-kB expr up: inactive

How did COc1ccc(C(=O)NCc2nnc(SCC(=O)N3CCc4ccccc43)n2Cc2ccccc2)cc1 do in these assays?
APP 5'UTR act: inactive; STAT1 inh: inactive; STAT3 act: inactive; STAT1 act: inactive; STAT3 inh: inactive; NF-kB expr up: inactive

What do the screens show for `CCC(=O)Nc1cccc(-c2nnc(SCC(=O)NCc3ccco3)n2C)c1`?
APP 5'UTR act: inactive; STAT1 inh: inactive; STAT3 act: inactive; STAT1 act: inactive; STAT3 inh: inactive; NF-kB expr up: inactive

Results for Fc1cccc(/C=N/Nc2ccccn2)c1 ?
APP 5'UTR act: inactive; STAT1 inh: inactive; STAT3 act: inactive; STAT1 act: 138; STAT3 inh: inactive; NF-kB expr up: inactive

How did COc1ccc(CSc2ncnc3sccc23)cc1F do in these assays?
APP 5'UTR act: inactive; STAT1 inh: inactive; STAT3 act: inactive; STAT1 act: inactive; STAT3 inh: inactive

How did CC1=NOC(=O)/C1=C\c1ccc(-c2ccc(Cl)c(C(=O)O)c2)o1 do in these assays?
APP 5'UTR act: inactive; STAT1 inh: inactive; STAT3 act: inactive; STAT1 act: inactive; STAT3 inh: inactive; NF-kB expr up: inactive

Results for CCOc1ccc(OCc2cccc(C(=O)N3CCCCCC3)c2)cc1 ?
APP 5'UTR act: inactive; STAT1 inh: 71; STAT3 act: inactive; STAT1 act: inactive; STAT3 inh: 80; NF-kB expr up: inactive
